Results from ChEMBL document CHEMBL1158387, “Regioselective synthetic approaches towards 1,2,8,9-tetraazadispiro[4.1.4.2]trideca-2,9-dien-6-ones of potential antimicrobial properties” (2009).
Values after ≈ are worked out from the molar mass of the structure shown. Active and inactive are the calls of the source. The calls are words filed in the database; no cut-off is given here.

Key:
Type in all cases: functional
[1] = system: Staphylococcus aureus; assay: Antibacterial activity against Staphylococcus aureus ATCC 25923 after 18 hrs by agar dilution technique
How it was run: (§1)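 Agar dilution per CLSI; compounds dissolved in DMSO; plates incubated at 37 °C for 18 h; MIC taken as lowest compound concentration spot with no growth. Standard ATCC strains.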

[2] = system: Streptococcus agalactiae; assay: Antibacterial activity against Streptococcus agalactiae […] after 18 hrs by agar dilution technique; how it was run: as §1
[3] = system: Proteus vulgaris; assay: Antibacterial activity against Proteus vulgaris ATCC 13315 after 18 hrs by agar dilution technique; how it was run: as §1
[4] = system: Escherichia coli; assay: Antibacterial activity against Escherichia coli ATCC 25922 after 18 hrs by agar dilution technique; how it was run: as §1
[5] = system: Candida albicans; assay: Antifungal activity against Candida albicans ATCC 20260 after 18 hrs by agar dilution technique
How it was run: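 Agar dilution per CLSI with compounds dissolved in DMSO and spotted onto agar against ATCC standard strains. Plates were incubated at 37 °C for 18 h.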

[6] = system: Enterococcus faecalis; assay: Antibacterial activity against Enterococcus faecalis ATCC 29212 after 18 hrs by agar dilution technique; how it was run: as §1
[7] = system: Klebsiella pneumoniae; assay: Antibacterial activity against Klebsiella pneumoniae ATCC 33495 after 18 hrs by agar dilution technique; how it was run: as §1

Structure (SMILES)	MIC ([1]; ATCC 25923, 18 h) [µg/mL]	MIC [2]	MIC ([3]; ATCC 13315, 18 h) [µg/mL]	MIC ([4]; ATCC 25922, 18 h) [µg/mL]	MIC [5]	MIC ([6]; ATCC 29212, 18 h) [µg/mL]	MIC ([7]; ATCC 33495, 18 h) [µg/mL]	MIC [1]	MIC [3]	MIC [4]	MIC ([5]; ATCC 20260, 18 h) [µg/mL]	MIC [6]	MIC [7]
O=C1/C(=C/c2ccccc2)CC[C@@]12[C@H](c1ccccc1)C(c1ccccc1)=NN2c1ccccc1	5 (≈ 11 µM)	2.5 µg/mL (≈ 5.5 µM)	2.5 (≈ 5.5 µM)	5 (≈ 11 µM)	inactive	2.5 (≈ 5.5 µM)	2.5 (≈ 5.5 µM)						
Cc1ccc(N2N=C(c3ccccc3)C(c3ccc(Cl)cc3)C23CCC2(C3=O)C(c3ccc(Cl)cc3)C(c3ccccc3)=NN2c2ccc(C)cc2)cc1 (centres undefined)	10 (≈ 13.4 µM)	10 µg/mL (≈ 13.4 µM)	10 (≈ 13.4 µM)	10 (≈ 13.4 µM)	inactive	10 (≈ 13.4 µM)	5 (≈ 6.7 µM)						
Cc1ccc(N2N=C(c3ccccc3)C(c3ccccc3)C23CCC2(C3=O)C(c3ccccc3)C(c3ccccc3)=NN2c2ccc(C)cc2)cc1 (centres undefined)	2.5 (≈ 3.69 µM)	2.5 µg/mL (≈ 3.69 µM)	5 (≈ 7.39 µM)	10 (≈ 14.8 µM)	inactive	5 (≈ 7.39 µM)	5 (≈ 7.39 µM)						
O=C1C2(CCC13C(c1ccc(Cl)cc1)C(c1ccccc1)=NN3c1ccccc1)C(c1ccc(Cl)cc1)C(c1ccccc1)=NN2c1ccccc1 (centres undefined)	10 (≈ 13.9 µM)	10 µg/mL (≈ 13.9 µM)	10 (≈ 13.9 µM)	10 (≈ 13.9 µM)	inactive	10 (≈ 13.9 µM)	10 (≈ 13.9 µM)						
Cc1ccc(N2N=C(c3ccccc3)C(c3ccc(F)cc3)C23CCC2(C3=O)C(c3ccc(F)cc3)C(c3ccccc3)=NN2c2ccc(C)cc2)cc1 (centres undefined)	10 (≈ 14 µM)	2.5 µg/mL (≈ 3.51 µM)	10 (≈ 14 µM)	10 (≈ 14 µM)	inactive	10 (≈ 14 µM)	10 (≈ 14 µM)						
O=C1C2(CCC13C(c1ccc(F)cc1)C(c1ccccc1)=NN3c1ccccc1)C(c1ccc(F)cc1)C(c1ccccc1)=NN2c1ccccc1 (centres undefined)	5 (≈ 7.3 µM)	10 µg/mL (≈ 14.6 µM)	10 (≈ 14.6 µM)	5 (≈ 7.3 µM)	inactive	10 (≈ 14.6 µM)	10 (≈ 14.6 µM)						
C[C@@H]1[C@H](O)[C@@H](C)/C=C/C=C/C=C/C=C/C=C/C=C/C=C/[C@H](O[C@@H]2O[C@H](C)[C@@H](O)[C@H](N)[C@@H]2O)C[C@@H]2O[C@](O)(C[C@@H](O)C[C@@H](O)[C@H](O)CC[C@@H](O)C[C@@H](O)CC(=O)O[C@H]1C)C[C@H](O)[C@H]2C(=O)O [AMPHOTERICIN B]		inactive						inactive	inactive	inactive	4 (≈ 4.33 µM)	inactive	inactive
O=C1C2(CCC13C(c1ccccc1)C(c1ccccc1)=NN3c1ccccc1)C(c1ccccc1)C(c1ccccc1)=NN2c1ccccc1 (centres undefined)	1.3 (≈ 2 µM)	2.5 µg/mL (≈ 3.85 µM)	10 (≈ 15.4 µM)	10 (≈ 15.4 µM)	inactive	2.5 (≈ 3.85 µM)	10 (≈ 15.4 µM)						
O=C(O)c1cn(C2CC2)c2cc(N3CCNCC3)c(F)cc2c1=O [CIPROFLOXACIN]	0.3 (≈ 0.905 µM)	0.6 µg/mL (≈ 1.81 µM)	0.3 (≈ 0.905 µM)	0.3 (≈ 0.905 µM)	inactive	0.3 (≈ 0.905 µM)	1.3 (≈ 3.92 µM)						
Cc1ccc(/C=C2\CC[C@]3(C2=O)[C@H](c2ccc(C)cc2)C(c2ccccc2)=NN3c2ccccc2)cc1	2.5 (≈ 5.18 µM)	5 µg/mL (≈ 10.4 µM)	1.3 (≈ 2.69 µM)	0.6 (≈ 1.24 µM)	inactive	5 (≈ 10.4 µM)	1.3 (≈ 2.69 µM)						
Cc1ccc(N2N=C(c3ccccc3)[C@@H](c3ccccc3)[C@@]23CC/C(=C\c2ccccc2)C3=O)cc1	0.6 (≈ 1.28 µM)	1.3 µg/mL (≈ 2.77 µM)	5 (≈ 10.7 µM)	5 (≈ 10.7 µM)	inactive	1.3 (≈ 2.77 µM)	2.5 (≈ 5.34 µM)						
O=C1/C(=C/c2ccc(F)cc2)CC[C@@]12[C@H](c1ccc(F)cc1)C(c1ccccc1)=NN2c1ccccc1	10 (≈ 20.4 µM)	5 µg/mL (≈ 10.2 µM)	5 (≈ 10.2 µM)	10 (≈ 20.4 µM)	inactive	5 (≈ 10.2 µM)	2.5 (≈ 5.1 µM)						
